Measurements from ChEMBL document CHEMBL4351014, “Bis(het)aryl-1,2,3-triazole quinuclidines as α7 nicotinic acetylcholine receptor ligands: Synthesis, structure affinity relationships, agonism activity, [18F]-radiolabeling and PET study in rats” (Eur J Med Chem, 2019).
Activity calls are given as the source filed them. The calls are words filed in the database; no cut-off is given here.

Legend:
[1] = biological target: Neuronal acetylcholine receptor subunit alpha-7 (Rattus norvegicus, UniProt Q05941); assay: Displacement of [125I]-alpha-bungarotoxin from alpha7 nAChR in Wistar rat brain membrane incubated for 3 hrs by gamma counting analysis; type: cell membranes
Chain of Neuronal acetylcholine receptor subunit alpha-7 (Q05941 whole entry): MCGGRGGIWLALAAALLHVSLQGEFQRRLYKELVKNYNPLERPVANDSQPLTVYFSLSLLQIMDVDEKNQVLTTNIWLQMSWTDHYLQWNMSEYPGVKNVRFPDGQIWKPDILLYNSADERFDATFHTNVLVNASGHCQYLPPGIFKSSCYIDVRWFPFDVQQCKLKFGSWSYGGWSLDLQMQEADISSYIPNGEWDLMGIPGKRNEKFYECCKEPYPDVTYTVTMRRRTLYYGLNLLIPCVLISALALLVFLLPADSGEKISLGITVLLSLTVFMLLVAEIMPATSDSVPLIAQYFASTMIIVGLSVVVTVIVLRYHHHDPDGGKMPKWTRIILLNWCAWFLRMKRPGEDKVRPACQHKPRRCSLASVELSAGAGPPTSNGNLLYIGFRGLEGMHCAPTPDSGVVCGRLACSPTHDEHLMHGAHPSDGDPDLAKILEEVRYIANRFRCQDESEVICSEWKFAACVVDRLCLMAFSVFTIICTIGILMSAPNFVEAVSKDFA
In short: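 Frontal cortex membranes from male Wistar rats (2 rats per experiment), homogenised in pH 7.4 HEPES buffer and spun at 45,000×g. 25 μg protein incubated with 2 nM [125I]α-bungarotoxin and 10^-10 to 10^-6 M competitor in pH 7.4 Tris-HCl with Ca/Mg for 3 h at 22 °C. Nonspecific binding defined with 1 μM α-bungarotoxin. Filtered on PEI-soaked GF/C, gamma counted. IC50 read graphically, converted to Ki.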

[2] = biological target: Neuronal acetylcholine receptor subunit alpha-7 (Homo sapiens) (UniProt P36544); assay: Agonist activity at alpha7 nAChR in human SH-SY5Y cells assessed as intracellular calcium release at 7 nM preincubated for 1 min with alpha7 nAchR PAM PNU120596 prior to compound addition by Fluo-3 AM staining-based fluorescence spectral scanning multimode reader analysis; type: cell-based
Chain of Neuronal acetylcholine receptor subunit alpha-7 (Homo sapiens) (P36544 whole entry): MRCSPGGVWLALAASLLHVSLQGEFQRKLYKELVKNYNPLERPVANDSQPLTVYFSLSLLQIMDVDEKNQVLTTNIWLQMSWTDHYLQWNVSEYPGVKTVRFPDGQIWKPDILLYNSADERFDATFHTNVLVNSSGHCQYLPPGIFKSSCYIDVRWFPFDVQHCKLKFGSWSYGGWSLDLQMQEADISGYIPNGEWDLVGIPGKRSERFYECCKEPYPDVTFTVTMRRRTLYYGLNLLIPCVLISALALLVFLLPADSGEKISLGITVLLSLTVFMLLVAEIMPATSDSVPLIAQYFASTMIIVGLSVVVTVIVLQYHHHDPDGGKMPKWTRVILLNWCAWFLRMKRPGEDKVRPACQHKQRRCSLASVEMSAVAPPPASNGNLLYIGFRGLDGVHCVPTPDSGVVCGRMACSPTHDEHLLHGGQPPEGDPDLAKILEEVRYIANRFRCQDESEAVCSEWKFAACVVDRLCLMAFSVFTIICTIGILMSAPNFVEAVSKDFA
In short: (§1)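 SH-SY5Y (ATCC) grown in MEM/F12 1:1 with 10% heat-inactivated FBS, differentiated with 10 μM retinoic acid for 7 days. Cells loaded with 10 μM fluo-3 AM plus 0.02% Pluronic F127 for 1 h at r.t. in the dark, then preincubated 20 min at r.t. in Tyrode's solution with vehicle. PNU-120596 added in the last minute. Fluorescence read at Ex 506/Em 526 nm, normalised to Triton (Fmax) and MnCl2 (Fmin). 5 experiments in duplicate, mean ± SEM.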

SH-SY5Y [3] = assay: Cytotoxicity against human SH-SY5Y cells assessed as cell viability at 0.13 to 1.3 uM incubated for 48 hrs by MTS assay; type: cell-based
In short: (§2)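 Retinoic acid-differentiated SH-SY5Y cells exposed for 48 h to 10, 100 and 1000 × Ki of each agent. MTS added for 3 h, absorbance read at 490 nm. Viability given as % of vehicle-treated cells. 4 independent experiments in triplicate, mean ± SEM.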

[4] = biological target: Neuronal acetylcholine receptor subunit alpha-7 (Homo sapiens) (UniProt P36544); assay: (§3) Agonist activity at alpha7 nAChR in human SH-SY5Y cells assessed as increase in intracellular calcium release at 130 nM preincubated for 1 min with alpha7 nAchR PAM PNU120596 prior to compound addition by Fluo-3 AM staining-based fluorescence spectral scanning multimode reader analysis; type: cell-based; in short: as §1
[5] = Cytotoxicity against human SH-SY5Y cells assessed as reduction in cell viability at 13 uM incubated for 48 hrs by MTS assay relative to control; type: cell-based; conditions: read-out: INH; in short: as §2
[6] = biological target: Neuronal acetylcholine receptor subunit alpha-7 (Homo sapiens) (UniProt P36544); assay: as §3, with “release of” for “increase in”, “calcium” for “calcium release”, “for 20 mins with alpha7 nAChR antagonist alpha-bungarotoxin and for” for “for”, “nAChR” for “nAchR”; type: cell-based
In short: (§4)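 Differentiated SH-SY5Y cells loaded with fluo-3 AM as above, then preincubated 20 min at r.t. in Tyrode's solution with 100 nM α-bungarotoxin. PNU-120596 added 1 min before test agent or 3 mM choline. Fluorescence read at Ex 506/Em 526 nm, response expressed as % of (Fmax−Fmin) from 0.3% Triton X-100 then 100 mM MnCl2. 5 experiments in duplicate, mean ± SEM.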

[7] = biological target: Neuronal acetylcholine receptor; alpha4/beta2 (Homo sapiens, UniProt P17787+P43681); assay: Displacement of [3H]cytisine from human recombinant alpha4beta2 nAChR incubated for 120 mins by radiometric scintillation analysis; type: protein-complex assay
Chain of Neuronal acetylcholine receptor; alpha4/beta2 (P17787 whole entry): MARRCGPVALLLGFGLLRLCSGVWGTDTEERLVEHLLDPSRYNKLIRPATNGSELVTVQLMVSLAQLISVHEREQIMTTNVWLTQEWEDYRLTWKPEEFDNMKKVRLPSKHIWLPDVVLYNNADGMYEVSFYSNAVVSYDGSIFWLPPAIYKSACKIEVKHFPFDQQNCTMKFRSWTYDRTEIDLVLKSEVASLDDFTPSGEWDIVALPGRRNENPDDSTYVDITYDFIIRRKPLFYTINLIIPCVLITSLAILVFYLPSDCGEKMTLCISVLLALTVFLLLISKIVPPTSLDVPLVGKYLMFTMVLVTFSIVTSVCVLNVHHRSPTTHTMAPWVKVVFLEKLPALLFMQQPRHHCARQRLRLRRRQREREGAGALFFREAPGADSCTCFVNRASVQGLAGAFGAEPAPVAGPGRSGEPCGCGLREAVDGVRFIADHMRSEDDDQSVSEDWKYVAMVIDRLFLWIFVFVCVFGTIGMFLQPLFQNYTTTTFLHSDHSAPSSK
Chain of Neuronal acetylcholine receptor; alpha4/beta2 (P43681 whole entry): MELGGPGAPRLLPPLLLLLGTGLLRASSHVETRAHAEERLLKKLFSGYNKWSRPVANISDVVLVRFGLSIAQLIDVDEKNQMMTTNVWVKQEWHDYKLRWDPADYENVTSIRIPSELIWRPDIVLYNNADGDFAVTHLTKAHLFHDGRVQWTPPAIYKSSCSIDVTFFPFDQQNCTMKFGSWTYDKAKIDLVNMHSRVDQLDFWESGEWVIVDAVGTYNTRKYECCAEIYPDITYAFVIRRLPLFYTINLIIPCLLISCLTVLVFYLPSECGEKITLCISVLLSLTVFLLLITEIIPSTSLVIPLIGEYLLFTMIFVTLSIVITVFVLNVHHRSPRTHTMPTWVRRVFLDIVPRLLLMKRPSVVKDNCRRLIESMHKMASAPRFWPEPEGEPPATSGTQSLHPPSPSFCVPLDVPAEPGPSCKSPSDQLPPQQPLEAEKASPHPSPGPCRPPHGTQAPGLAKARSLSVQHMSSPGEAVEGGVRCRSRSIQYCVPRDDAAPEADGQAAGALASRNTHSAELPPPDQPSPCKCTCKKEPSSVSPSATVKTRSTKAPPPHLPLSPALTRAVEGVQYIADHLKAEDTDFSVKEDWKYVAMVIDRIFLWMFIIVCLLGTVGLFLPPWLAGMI

[8] = biological target: T1, 5-hydroxytryptamine receptor 3A (Homo sapiens, UniProt P46098); assay: Displacement of [3H]BRL 43694 from human 5HT3R by radioligand displacement assay
T1 sequence (P46098 whole entry): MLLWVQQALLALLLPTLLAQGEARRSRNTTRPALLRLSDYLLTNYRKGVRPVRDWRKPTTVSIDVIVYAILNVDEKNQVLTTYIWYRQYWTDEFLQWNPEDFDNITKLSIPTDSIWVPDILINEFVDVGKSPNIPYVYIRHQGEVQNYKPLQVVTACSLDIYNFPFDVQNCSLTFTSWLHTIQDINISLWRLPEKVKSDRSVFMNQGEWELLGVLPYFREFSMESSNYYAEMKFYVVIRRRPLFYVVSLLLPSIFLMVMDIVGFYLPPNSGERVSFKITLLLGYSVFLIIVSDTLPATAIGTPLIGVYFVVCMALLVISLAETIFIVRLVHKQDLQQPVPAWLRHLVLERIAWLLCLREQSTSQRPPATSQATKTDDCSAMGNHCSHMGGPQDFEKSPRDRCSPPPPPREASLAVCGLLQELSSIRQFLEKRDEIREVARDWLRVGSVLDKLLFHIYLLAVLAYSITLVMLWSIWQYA

[9] = biological target: Neuronal acetylcholine receptor subunit alpha-7 (Homo sapiens) (UniProt P36544); assay: (§5) Agonist activity at alpha7 nAChR in human SH-SY5Y cells assessed as release of intracellular calcium at 3 nM preincubated for 20 mins with alpha7 nAChR antagonist alpha-bungarotoxin and for 1 min with alpha7 nAChR PAM PNU120596 prior to compound addition by Fluo-3 AM staining-based fluorescence spectral scanning multimode reader analysis; type: cell-based; in short: as §4
SH-SY5Y [10] = assay: Cytotoxicity against human SH-SY5Y cells assessed as cell viability at 0.003 to 3 uM incubated for 48 hrs by MTS assay; type: cell-based; in short: as §2
[11] = biological target: Neuronal acetylcholine receptor subunit alpha-7 (Homo sapiens) (UniProt P36544); assay: as §3, with “3” for “130”, “analysis relative to choline” for “analysis”; type: cell-based; in short: as §1
[12] = biological target: Neuronal acetylcholine receptor subunit alpha-7 (Homo sapiens) (UniProt P36544); assay: Agonist activity at alpha7 nAChR in human SH-SY5Y cells assessed as increase in intracellular calcium release at 50 nM preincubated for 1 min with alpha7 nAchR PAM PNU120596 prior to compound addition by Fluo-3 AM staining-based fluorescence spectral scanning multimode reader analysis; type: cell-based; in short: as §1
SH-SY5Y [13] = assay: Cytotoxicity against human SH-SY5Y cells assessed as cell viability at 50 nM to 5 uM incubated for 48 hrs by MTS assay; type: cell-based; conditions: 0.05 µM; in short: as §2
[14] = biological target: Neuronal acetylcholine receptor subunit alpha-7 (Homo sapiens) (UniProt P36544); assay: as §5, with “at 50” for “at 3”; type: cell-based; in short: as §4

SMILES	Ki [1]	further results
CN1CCN(Cc2cccc(-c3ccc(-c4cn([C@H]5CN6CCC5CC6)nn4)s3)c2)CC1	16 nM	
OCc1cccc(-c2ccc(-c3cn([C@H]4CN5CCC4CC5)nn3)s2)c1	0.7 nM	Activity [2]: inactive
Fc1ccc(-c2ccc(-c3cn([C@H]4CN5CCC4CC5)nn3)cc2)cn1	> 1000 nM	
Fc1ccc(-c2csc(-c3cn([C@H]4CN5CCC4CC5)nn3)c2)cn1	31 nM	
c1cc(CN2CCOCC2)cc(-c2ccc(-c3cn([C@H]4CN5CCC4CC5)nn3)s2)c1	16 nM	
OCc1ccc(-c2ccc(-c3cn([C@H]4CN5CCC4CC5)nn3)s2)cc1F	12 nM	
COC(=O)c1ccc(-c2ccc(-c3cn([C@H]4CN5CCC4CC5)nn3)s2)cc1F	80 to 90 nM	
FCCOc1ccc(-c2ccc(-c3cn([C@H]4CN5CCC4CC5)nn3)s2)cc1	340 nM	
c1cc(CN2CCOCC2)cc(-c2cccc(-c3cn([C@H]4CN5CCC4CC5)nn3)c2)c1	49 nM	
OCCc1ccc(-c2ccc(-c3cn([C@H]4CN5CCC4CC5)nn3)s2)cc1	1.5 nM	
CN1CCN(Cc2cccc(-c3cccc(-c4cn([C@H]5CN6CCC5CC6)nn4)c3)c2)CC1	39 nM	
Fc1ccc(-c2ccc(-c3cn([C@H]4CN5CCC4CC5)nn3)s2)cn1	13 nM	Activity (SH-SY5Y [3]): Non-Toxic; Activity [4]: Active; cytotoxicity at 48 h, 13 µM [5]: 15%; Activity [6]: inactive; Ki [7]: > 1000 nM; Ki [8]: 440 nM
OC1CCN(Cc2ccc(-c3ccc(-c4cn([C@H]5CN6CCC5CC6)nn4)s3)cc2)CC1	0.3 nM	
NCc1ccc(-c2ccc(-c3cn([C@H]4CN5CCC4CC5)nn3)s2)cc1	0.3 nM	
c1cc(-c2ccc(-c3cn([C@H]4CN5CCC4CC5)nn3)s2)ccc1CN1CCCCC1		Activity [9]: inactive; Activity (SH-SY5Y [10]): Non-Toxic; Ki [7]: 1000 nM; Activity [11]: 80%; Ki [8]: 560 nM
c1cc2c(cc1-c1ccc(-c3cn([C@H]4CN5CCC4CC5)nn3)s1)OCCO2	140 nM	
c1cc(CN2CCCCC2)cc(-c2ccc(-c3cn([C@H]4CN5CCC4CC5)nn3)s2)c1	17 nM	
COCOCCOc1ccc(-c2ccc(-c3cn([C@H]4CN5CCC4CC5)nn3)s2)cc1	140 nM	
c1cc(-c2ccc(CN3CCOCC3)cc2)cc(-c2cn([C@H]3CN4CCC3CC4)nn2)c1	12.5 nM	

SMILES	Ki [1]	further results
OCc1ccc(-c2cccc(-c3cn([C@H]4CN5CCC4CC5)nn3)c2)cc1	7 nM	
OCc1ccc(-c2ccc(-c3cn([C@H]4CN5CCC4CC5)nn3)cc2)s1	120 to 200 nM	
OCCOc1ccc(-c2ccc(-c3cn([C@H]4CN5CCC4CC5)nn3)s2)cc1	1.7 nM	
OCc1ccc(-c2csc(-c3cn([C@H]4CN5CCC4CC5)nn3)c2)cc1	1.5 nM	
FCc1ccc(-c2ccc(-c3cn([C@H]4CN5CCC4CC5)nn3)s2)cc1		Activity [12]: Active; Activity (SH-SY5Y [13]): Non-Toxic; Activity [14]: inactive; Ki [7]: > 1000 nM; Ki [8]: > 1000 nM
OCc1ccc(-c2cccc(-c3cn([C@H]4CN5CCC4CC5)nn3)c2)s1	0.2 nM	
c1cc(CN2CCCCC2)cc(-c2cccc(-c3cn([C@H]4CN5CCC4CC5)nn3)c2)c1	122 nM	
FCCc1ccc(-c2ccc(-c3cn([C@H]4CN5CCC4CC5)nn3)s2)cc1	157 nM	
c1cc2c(cc1-c1ccc(-c3cn([C@H]4CN5CCC4CC5)nn3)s1)CCO2	60 nM	
OCc1ccc(-c2ccc(-c3cn([C@H]4CN5CCC4CC5)nn3)s2)s1	0.8 nM	
FC1CCN(Cc2ccc(-c3ccc(-c4cn([C@H]5CN6CCC5CC6)nn4)s3)cc2)CC1	2.8 nM	
OCc1ccc(-c2ccc(-c3cn([C@H]4CN5CCC4CC5)nn3)cc2)cc1	100 to 175 nM	
c1ccc(-c2ccc(-c3cn([C@H]4CN5CCC4CC5)nn3)s2)cc1	43 nM	
FCc1cccc(-c2ccc(-c3cn([C@H]4CN5CCC4CC5)nn3)s2)c1	42 nM	
c1csc(-c2ccc(-c3cn([C@H]4CN5CCC4CC5)nn3)cc2)c1	110 to 160 nM	
c1cc(-c2ccc(CN3CCCCC3)cc2)cc(-c2cn([C@H]3CN4CCC3CC4)nn2)c1	3 nM	
CN1CCN(Cc2ccc(-c3cccc(-c4cn([C@H]5CN6CCC5CC6)nn4)c3)cc2)CC1	1.9 nM	
OCc1ccc(-c2cccc(-c3cn([C@H]4CN5CCC4CC5)nn3)c2)cc1F	18 nM	
FCC1CCN(Cc2ccc(-c3ccc(-c4cn([C@H]5CN6CCC5CC6)nn4)s3)cc2)CC1	1.4 nM	
